# Assay results as given in PubChem BioAssay.
# Activity calls are given as the source filed them.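 Rule for the calls, unless noted: active = inhibition of the reporter signal at or above 50%; inactive = inhibition below 50%.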
# Assays:
# [1] = inhibitors of TNFa-induced NFkB p65 translocation, primary screen, imaging, HUVEC, MLSMR starter and 10KST1 sets (AID 438;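 active = inhibition above 20% together with a positive visual image hit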;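 note: compound added about 3h40 before a 20 min TNFalpha stimulation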;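 for inhibition: signal is the nuclear over cytoplasmic p65 intensity ratio per well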); settings: HUVEC TNFa-induced p65 nuclear translocation; cell count: measured here: nuclei count (cytotoxicity indicator), at 2.08 µM; inhibition: at 2 µM, stronger effect = higher value, 0% TNFa-plus-vehicle, 100% no-TNFa wells
# [2] = inhibitors of mutant huntingtin aggregation, primary screen, imaging, exon1htt(103Q)mCFP cells, high-content imaging (AID 483;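 active = visual image review flags a hit and inhibition of aggregation exceeds 20%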;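 note: compound exposure lasted 3 days before fixation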;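 for nuclei count: percent of the per-plate median nuclei count of sample wells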); settings: exon1htt(103Q)mCFP cell line, aggregate imaging, at 2 µM; inhibition of aggregation: stronger effect = higher value; nuclei count: measured here: cell count, toxicity
# [3] = inhibitors of E-selectin induction by TNFa, primary screen, imaging, HUVEC, immunofluorescence, MLSMR starter and 10KST1 sets (AID 487;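 active = visually confirmed hit in the image check and inhibition above 20%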;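 for inhibition: signal is fraction of cell area covered by stained E-selectin grains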;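 for nuclei count: 100% = median nuclei count of all wells on the same plate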); settings: HUVEC TNFalpha-induced E-selectin immunofluorescence imaging, at 2 µM; inhibition: stronger effect = higher value; nuclei count: measured here: cell number, toxicity
# [4] = molecular target: Voltage-gated potassium channel subunit beta-2 (Rattus norvegicus) (UniProt P62483); assay: KvBeta enzyme negative modulators, primary screen, biochemical, NADPH fluorescence (AID 622;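 active = fluorescence slope higher than the sample average by over 3 SD, cut at about -0.22 in these data, passing the limit was not always enough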;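 note: slope of raw intensity against log time taken from 70 to 1610 s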); settings: recombinant KvBeta, 4-cyanobenzaldehyde reduction, at 10 µM, stronger effect = higher value
# [5] = molecular target: Voltage-gated potassium channel subunit beta-2 (Rattus norvegicus) (UniProt P62483); assay: KvBeta positive modulators, primary screen, biochemical, NADPH fluorescence (AID 623;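 active = NADPH fluorescence slope more negative than the mean of all samples by about 3 SD, 99.7% confidence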;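 note: fluorescence intensity change per second fitted from 20 to 320 s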); settings: Recombinant KvBeta, NADPH fluorescence decrease slope, 10 min; at 10 µM; stronger effect = lower value
# [6] = molecular target: Alpha-2C adrenergic receptor (Homo sapiens) (UniProt P18825); assay: modulators of alpha2C/GIRK thallium flux, primary screen, cell-based, HEK293 alpha2C/GIRK1/2 (AID 624;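 active = fluorescence slope after compound addition differing from the mean of all screened samples at 99.7% confidence, in either direction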;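 note: slope of fluorescence ratio to pre-addition baseline per second over 15 to 24 s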); settings: thallium flux BTC fluorescence, at 10 µM, actives lie on both sides
# [7] = inhibitors of larval lipid processing in zebrafish, primary screen, whole organism, PED6 fluorescence, gall bladder and intestine (AID 686;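 active = a full or partial loss of lipid-probe fluorescence in the fish gall bladder, intestine or both, judged by eye; inactive = no fluorescence loss, or compound toxic to the fish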;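 note: larvae 5 to 7 days old with five fish per well; signal comes from phospholipase A2 cleavage of quenched PED6 carried via bile; overnight exposure to compound and PED6 before scoring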); settings: Zebrafish larvae PED6 lipid processing, fluorescence scoring; screened at 20 µM (by protocol)
# Method in brief: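 Also added: quenched phospholipase substrate PED6, 100 nM final, ingested by larvae; System: zebrafish larvae, 5-7 d; Quantity: 5 larvae per well; Compound: 20 µM single dose; Schedule: overnight compound and PED6 incubation; Read-out: visual per-well fluorescence inhibition score; Measured by: By-eye fluorescence microscopy; Medium: E3.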
# [8] = inhibitors of Sendai virus-induced IRF3 signaling, primary screen, TLR/RLR signaling modifier project, cell-based, Sendai virus stimulus, luciferase, 10K MLSCN set (AID 602276;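 active = inhibition at or above 50% at 10 µM; inactive = inhibition below 50%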;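 note: firefly luciferase from ISG56 promoter only with Renilla not read in this screen; 0% = Sendai virus plus DMSO and 100% = medium plus DMSO without virus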); settings: HEK293 RL24 IRF3 luciferase reporter, at 10 µM, stronger effect = higher value
# [9] = inhibitors of poly I:C-induced TLR3 signaling, primary screen, cell-based, poly I:C stimulus, luciferase, 10K MLSCN set (AID 602277); settings: HEK293-TLR3 RL24 IRF3 luciferase reporter, at 10 µM, stronger effect = higher value
# Chain of Voltage-gated potassium channel subunit beta-2 (Rattus norvegicus) (P62483 whole entry, looked up): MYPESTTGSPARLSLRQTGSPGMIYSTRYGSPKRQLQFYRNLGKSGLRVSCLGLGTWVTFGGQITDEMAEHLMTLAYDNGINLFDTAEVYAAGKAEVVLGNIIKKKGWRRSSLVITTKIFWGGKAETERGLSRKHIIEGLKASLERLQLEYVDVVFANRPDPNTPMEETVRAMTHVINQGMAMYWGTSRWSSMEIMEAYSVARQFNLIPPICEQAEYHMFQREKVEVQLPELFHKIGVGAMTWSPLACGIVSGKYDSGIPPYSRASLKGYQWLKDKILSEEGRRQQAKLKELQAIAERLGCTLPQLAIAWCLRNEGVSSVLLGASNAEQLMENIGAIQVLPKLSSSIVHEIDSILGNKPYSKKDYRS
# Chain of Alpha-2C adrenergic receptor (Homo sapiens) (P18825 whole entry, looked up): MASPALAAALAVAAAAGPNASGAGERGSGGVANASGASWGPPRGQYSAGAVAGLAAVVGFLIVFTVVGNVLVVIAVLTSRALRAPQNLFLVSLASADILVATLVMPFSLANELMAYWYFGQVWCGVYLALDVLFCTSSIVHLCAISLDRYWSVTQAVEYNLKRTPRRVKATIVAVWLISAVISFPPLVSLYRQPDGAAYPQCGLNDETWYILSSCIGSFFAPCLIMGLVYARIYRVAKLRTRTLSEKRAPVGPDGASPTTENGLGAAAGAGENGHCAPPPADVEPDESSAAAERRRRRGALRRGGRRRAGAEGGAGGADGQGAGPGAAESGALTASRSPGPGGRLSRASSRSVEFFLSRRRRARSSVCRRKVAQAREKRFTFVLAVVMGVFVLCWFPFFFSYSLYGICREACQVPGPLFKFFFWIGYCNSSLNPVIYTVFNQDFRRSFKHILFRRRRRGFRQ
Compound,cell count [1],inhibition [1],inhibition of aggregation [2],nuclei count [2] [%],inhibition [3],nuclei count [3] [%],fluorescence slope [4],NADPH fluorescence slope [5],slope [6],outcome [7],inhibition [8],inhibition [9]
CCOC(=O)C1CCCN(C(=O)Cc2ccc(OC)c(OC)c2)C1 (stereo not given),705,2.6% (inactive),2.1% (inactive),100,-124% (inactive),104,-0.443 (inactive),-4.9e-05 (inactive),0.00479 (inactive),inactive,18.6% (inactive),17.7% (inactive)
CCc1c(C(=O)Nc2cc(C)ccc2OC)[nH]c(C)c1C(C)=O,313,-1.7% (inactive),-4.5% (inactive),65.3,2.7% (inactive),76.2,-0.424 (inactive),1.1e-05 (inactive),0.00495 (inactive),–,23.1% (inactive),27.6% (inactive)
CCOc1cc2oc(=O)c3c(c2cc1Cl)CCC3,400,-2.6% (inactive),5.2% (inactive),104,-24.1% (inactive),106,-0.482 (inactive),1.7e-05 (inactive),0.00626 (inactive),–,-5.28% (inactive),-30.2% (inactive)
CCN(CC(=O)Nc1ccc2c(c1)CCC2)Cc1nc2ccccc2c(=O)[nH]1,382,1.3% (inactive),-17.4% (inactive),102,-1.6% (inactive),102,-0.455 (inactive),-3.6e-05 (inactive),0.00524 (inactive),inactive,13.7% (inactive),14.8% (inactive)
COc1ccc(OCCOC(=O)c2cccc(-n3cnnn3)c2)cc1,289,4.4% (inactive),8.2% (inactive),92.8,-5.5% (inactive),112,-0.462 (inactive),-4.8e-05 (inactive),0.00521 (inactive),inactive,-2.23% (inactive),-15.7% (inactive)
O=C(Nc1ccccc1C(=O)O)c1cccc(NC(=O)c2ccc(Br)o2)c1,489,-9.3% (inactive),-2.4% (inactive),99.2,-26.5% (inactive),161,-0.441 (inactive),-4e-05 (inactive),0.00477 (inactive),inactive,6.35% (inactive),8.3% (inactive)
O=C(Cn1c(NCCO)nc2ccccc21)c1ccccc1,513,4.9% (inactive),18.2% (inactive),106,-58.5% (inactive),115,-0.58 (inactive),-1.8e-05 (inactive),0.00599 (inactive),–,9.81% (inactive),29.4% (inactive)
COc1ccc2[nH]c(=O)c(CN(Cc3cccs3)Cc3nnnn3C(C)(C)C)cc2c1,713,29.2% (inactive),1.1% (inactive),111,12.5% (inactive),88.8,-0.417 (inactive),-3.6e-05 (inactive),0.00579 (inactive),–,10% (inactive),7.17% (inactive)
CCN(CC(=O)Nc1ccc2c(c1)OCCO2)Cc1cc(=O)oc2cc(C)c(C)cc12,337,-9.6% (inactive),8.8% (inactive),96.4,-2.6% (inactive),119,-0.474 (inactive),-3.1e-05 (inactive),0.00545 (inactive),inactive,25.7% (inactive),16.9% (inactive)
COc1cc(SC)ccc1C(=O)Nc1ccccc1C#N,417,3.9% (inactive),-95.3% (inactive),2.1,-147% (inactive),111,-0.449 (inactive),-1.3e-05 (inactive),0.00527 (inactive),inactive,-42.4% (inactive),-61.5% (inactive)
COc1ccccc1OCCNC(=O)c1cccs1,333,4.3% (inactive),12.7% (inactive),97.7,-31.8% (inactive),99,-0.383 (inactive),-5.1e-05 (inactive),0.00529 (inactive),inactive,-16% (inactive),-43% (inactive)
Cn1cnnc1Sc1nc2c(c(=O)n(C)c(=O)n2C)n1Cc1ccccc1Cl,376,7.7% (inactive),-1.6% (inactive),106,-73.3% (inactive),123,-0.426 (inactive),-3.9e-05 (inactive),0.005 (inactive),inactive,15.5% (inactive),21.9% (inactive)
CCCCCCn1c(CN2CCN(Cc3ccccc3)CC2)nc2c1c(=O)n(C)c(=O)n2C,255,-15.1% (inactive),9.8% (inactive),84.1,24.2% (inactive),64,-0.43 (inactive),-5.6e-05 (inactive),0.00491 (inactive),inactive,23% (inactive),17.3% (inactive)
Cc1c(Cl)cccc1NC(=O)CCN1CCCCCC1,221,14.6% (inactive),-8.7% (inactive),90.4,-108% (inactive),143,-0.414 (inactive),-3.3e-05 (inactive),0.00752 (inactive),inactive,13.4% (inactive),20.3% (inactive)
O=C(NC1CCCCCC1)c1cc(S(=O)(=O)N2CCC3(CC2)OCCO3)ccc1F,503,-21.4% (inactive),-53.3% (inactive),72.9,-16.2% (inactive),83.7,-0.36 (inactive),9e-06 (inactive),0.00552 (inactive),inactive,-15.5% (inactive),-37.6% (inactive)
Cc1nn(-c2ccccc2)c2[nH]c(C(F)(F)F)cc(=O)c12,364,0.7% (inactive),17.9% (inactive),103,-10.5% (inactive),97.8,-0.411 (inactive),-4.4e-05 (inactive),0.00725 (inactive),inactive,5.93% (inactive),-1.53% (inactive)
COCCN1C=C(C(=O)OC)C(c2cc3c(cc2Br)OCO3)C(C(=O)OC)=C1,629,-7.8% (inactive),1.1% (inactive),112,48.4% (inactive),46.8,-0.377 (inactive),-6e-05 (inactive),0.00391 (inactive),inactive,13.3% (inactive),20.6% (inactive)
Cc1ccc(S(=O)(=O)N(CC(=O)N2CCC(C(N)=O)CC2)Cc2ccc(F)cc2)cc1,473,3.5% (inactive),-8.5% (inactive),91.9,34.4% (inactive),110,-0.361 (inactive),-6.9e-05 (inactive),0.00526 (inactive),inactive,10.4% (inactive),15.9% (inactive)
Cc1ccc(-n2c(C)cc3c2CCCC3=O)cc1,313,2.4% (inactive),-9.3% (inactive),88.9,-29.8% (inactive),118,-0.366 (inactive),-7.7e-05 (inactive),0.00516 (inactive),inactive,5.45% (inactive),8.48% (inactive)
Cc1ccc(Cl)cc1N1CCN(C(=O)c2cn(C)c(=O)c3c2c2ccccc2n3C)CC1,270,-3.3% (inactive),17.2% (inactive),8,-33.6% (inactive),114,-0.352 (inactive),-2e-05 (inactive),0.00673 (inactive),inactive,16.1% (inactive),28% (inactive)
Cc1cc(C)cc(NC(=O)CN(C)S(=O)(=O)c2cnc[nH]2)c1,484,8.7% (inactive),-24% (inactive),110,0.4% (inactive),100,-0.406 (inactive),-3.6e-05 (inactive),0.00489 (inactive),inactive,1.14% (inactive),2.32% (inactive)
Cc1nc2ccc(C(=O)O)cc2c2c1CC(C)S2 (stereo not given),462,-3.8% (inactive),-4% (inactive),106,-20.4% (inactive),104,-0.38 (inactive),-4.3e-05 (inactive),0.00518 (inactive),inactive,13.9% (inactive),11.7% (inactive)
O=C(Nc1ccc2c(c1)OCCO2)C1CCN(C(=O)c2ccc(F)cc2)CC1,397,4.1% (inactive),-5.3% (inactive),96.2,-14% (inactive),117,-0.368 (inactive),-7.6e-05 (inactive),0.00511 (inactive),inactive,-6.3% (inactive),-44.3% (inactive)
COc1ccccc1NC(=O)N(Cc1ccco1)Cc1cc2cccc(C)c2[nH]c1=O,333,-9.3% (inactive),18.6% (inactive),105,30.7% (inactive),89.2,-0.347 (inactive),-5.6e-05 (inactive),0.00419 (inactive),inactive,8.12% (inactive),-0.891% (inactive)
CC(C(=O)NC(=O)NC1CCCCC1)N1CCN(c2ccccn2)CC1 (stereo not given),611,-16.9% (inactive),8.1% (inactive),107,0.2% (inactive),134,-0.397 (inactive),-4.4e-05 (inactive),0.00612 (inactive),inactive,5.51% (inactive),9.31% (inactive)
O=C(CCCSc1nc2ccccc2s1)NC1=NCCS1,333,-7.4% (inactive),10.8% (inactive),102,-3.2% (inactive),102,-0.409 (inactive),-1.5e-05 (inactive),0.00541 (inactive),inactive,36% (inactive),60.9% (active)
O=C(O)CCC(=O)NC1CCCCC1NC(=O)CCC(=O)O (stereo not given),488,4% (inactive),-8.6% (inactive),104,-189% (inactive),129,-0.394 (inactive),-6.2e-05 (inactive),0.00623 (inactive),inactive,5.12% (inactive),3.98% (inactive)
